Data published in ChEMBL document CHEMBL1129431, “Derivatives of (R)- and (S)-5-fluoro-8-hydroxy-2-(dipropylamino)tetralin: synthesis and interactions with 5-HT1A receptors” (J Med Chem, 1996).

Assays:
[1] = target: T1, 5-hydroxytryptamine receptor 1A (Rattus norvegicus) (UniProt P19327); experiment: Effect on 5-hydroxytryptamine 1A receptor mediated inhibition of VIP-stimulated cAMP production at dose of 50 uM; format: functional; settings: values are per cent of control
T1 sequence (whole entry): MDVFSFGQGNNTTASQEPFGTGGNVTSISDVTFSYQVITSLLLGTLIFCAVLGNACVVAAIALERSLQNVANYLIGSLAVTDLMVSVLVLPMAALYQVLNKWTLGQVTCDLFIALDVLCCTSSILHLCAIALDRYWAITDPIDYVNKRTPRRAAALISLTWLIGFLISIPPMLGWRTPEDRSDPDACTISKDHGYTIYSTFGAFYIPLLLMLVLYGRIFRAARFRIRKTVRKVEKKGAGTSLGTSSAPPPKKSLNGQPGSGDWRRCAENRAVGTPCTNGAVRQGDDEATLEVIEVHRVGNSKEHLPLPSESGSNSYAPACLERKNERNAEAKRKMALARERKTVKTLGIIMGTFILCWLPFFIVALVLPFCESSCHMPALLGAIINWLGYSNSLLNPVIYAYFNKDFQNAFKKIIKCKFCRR
Method in brief: (§1)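 GH4ZD10 cells expressing rat 5-HT1A receptors, detached with EDTA-supplemented Ca/Mg-free EBSS and resuspended in Ham's F10 with 0.01% ascorbic acid and 0.1 mM IBMX. Preincubated 1 h at 37 °C, then 0.8-1.5×10^6 cells/mL incubated 20 min at 37 °C with VIP (39 nM final) plus compounds. Duplicate samples stopped by boiling. cAMP measured in triplicate by protein-binding assay. Results are given as % of the VIP-stimulated response.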

[2] = target: T1, 5-hydroxytryptamine receptor 1A (Rattus norvegicus); experiment: Effect on 5-hydroxytryptamine 1A receptor mediated inhibition of VIP-stimulated cAMP production at dose of 0.1 uM + 1 uM 5-HT.; format: functional; settings: values are per cent of control
Method in brief: (§2)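 GH4ZD10 cells expressing rat 5-HT1A receptors were detached with EBSS plus 1 mM EDTA and resuspended to ~1×10^7 cells/mL in Ham's F10 with 0.01% ascorbic acid and 0.1 mM IBMX. After 1 h preincubation at 37 °C they were diluted to 0.8-1.5×10^6 cells/mL, then incubated 20 min at 37 °C with VIP (39 nM final) plus compound, alone or with 5-HT, in duplicate. The reaction was stopped by boiling. cAMP was measured in triplicate by protein-binding assay and expressed as % of the VIP-stimulated response.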

[3] = target: T2, 5-hydroxytryptamine receptor 1A (Rattus norvegicus, UniProt P19327); experiment: Binding affinity against rat hippocampal 5-hydroxytryptamine 1A (5-HT1A) receptor determined using [3H]8-OH-DPAT as radioligand; format: tissue-based, Hippocampus
T2 sequence (P19327 whole entry): T1 sequence (whole entry)

[4] = target: T1, 5-hydroxytryptamine receptor 1A (Rattus norvegicus); experiment: Effect on 5-hydroxytryptamine 1A receptor mediated inhibition of VIP-stimulated cAMP production at dose of 1 uM; format: functional; settings: values are per cent of control; method in brief: as §2
[5] = target: T1, 5-hydroxytryptamine receptor 1A (Rattus norvegicus); settings: 0.05 uM
[6] = target: T1, 5-hydroxytryptamine receptor 1A (Rattus norvegicus); experiment: Effect on 5-hydroxytryptamine 1A receptor mediated inhibition of VIP-stimulated cAMP production at dose of 1 uM+ 50 uM 5-HT.; format: functional; settings: values are per cent of control; method in brief: as §1
[7] = target: T1, 5-hydroxytryptamine receptor 1A (Rattus norvegicus); experiment: Effect on 5-hydroxytryptamine 1A receptor mediated inhibition of VIP-stimulated cAMP production at dose of 0.05 uM; format: functional; settings: values are per cent of control; method in brief: as §1
[8] = target: T1, 5-hydroxytryptamine receptor 1A (Rattus norvegicus); experiment: Effect on 5-hydroxytryptamine 1A receptor mediated inhibition of VIP-stimulated cAMP production at dose of 10 uM; format: functional; settings: values are per cent of control; method in brief: as §2
[9] = target: T1, 5-hydroxytryptamine receptor 1A (Rattus norvegicus); experiment: Effect on 5-hydroxytryptamine 1A receptor mediated inhibition of VIP-stimulated cAMP production at dose of 1 uM+ 1 uM 5-HT.; format: functional; settings: values are per cent of control; method in brief: as §1
[10] = target: T1, 5-hydroxytryptamine receptor 1A (Rattus norvegicus); experiment: Effect on 5-hydroxytryptamine 1A receptor mediated inhibition of VIP-stimulated cAMP production at dose of 50 uM+ 50 uM 5-HT.; format: functional; settings: values are per cent of control; method in brief: as §1
[11] = target: T1, 5-hydroxytryptamine receptor 1A (Rattus norvegicus); experiment: Effect on 5-hydroxytryptamine 1A receptor mediated inhibition of VIP-stimulated cAMP production at dose of 10 uM+ 10 uM 5-HT.; format: functional; settings: values are per cent of control; method in brief: as §1

| response, % of control [1] [%] | response, % of control [2] [%] | Ki [3] [nM] | response, % of control [4] [%] | response, % of control [5] [%] | response, % of control [6] [%] | response, % of control [7] [%] | response, % of control [8] [%] | response, % of control [9] [%] | response, % of control [10] [%] | response, % of control [11] [%] | Compound |
| --- | --- | --- | --- | --- | --- | --- | --- | --- | --- | --- | --- |
| 39 | 50 | 4.9 | 79 | 87 | 41 |  |  |  |  |  | CCCN(CCCCN1C(=O)CC2(CCCC2)CC1=O)[C@H]1CCc2c(F)ccc(OC)c2C1 |
| 93 | 70 | 13.9 | 97 |  |  | 104 | 109 | 91 | 91 | 102 | CCCN(CCCCN1C(=O)CC2(CCCC2)CC1=O)[C@H]1CCc2c(F)ccc(C(C)=O)c2C1 |
